Tests used:
[1] = tested on: HT-29; experiment: Antiproliferative activity against human HT-29 cells after 72 hrs by MTT assay; assay type: functional, cell-based; settings: HT-29, 72 h
Method in brief: (§1)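 MTT assay. Cells grown in MEM with 10% FBS. About 4 × 10³ cells per well were plated and left 24 h at 37 °C in 5% CO₂. Compounds were then added for a further 72 h. MTT was added to a final 5 µg/mL for 4 h at 37 °C. Formazan was dissolved in DMSO and read at 492 nm against a 630 nm reference. Each line was tested three times, and IC50 is the average of at least three determinations.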

[2] = Antiproliferative activity against human H460 cells after 72 hrs by MTT assay; assay type: functional, cell-based; settings: NCI-H460, 72 h; method in brief: as §1
[3] = tested on: MDA-MB-231; experiment: Antiproliferative activity against human MDA-MB-231 cells after 72 hrs by MTT assay; assay type: functional, cell-based; settings: MDA-MB-231, 72 h; method in brief: as §1
[4] = Cytotoxicity against human WI38 cells after 72 hrs by MTT assay; assay type: cell-based; settings: WI-38, 72 h; method in brief: as §1
[5] = target: Mast/stem cell growth factor receptor Kit (Homo sapiens) (UniProt P10721); experiment: Inhibition of c-KIT (unknown origin) at 10 uM after 1 hr by mobility shift assay
Mast/stem cell growth factor receptor Kit (Homo sapiens), sequence (P10721 whole entry): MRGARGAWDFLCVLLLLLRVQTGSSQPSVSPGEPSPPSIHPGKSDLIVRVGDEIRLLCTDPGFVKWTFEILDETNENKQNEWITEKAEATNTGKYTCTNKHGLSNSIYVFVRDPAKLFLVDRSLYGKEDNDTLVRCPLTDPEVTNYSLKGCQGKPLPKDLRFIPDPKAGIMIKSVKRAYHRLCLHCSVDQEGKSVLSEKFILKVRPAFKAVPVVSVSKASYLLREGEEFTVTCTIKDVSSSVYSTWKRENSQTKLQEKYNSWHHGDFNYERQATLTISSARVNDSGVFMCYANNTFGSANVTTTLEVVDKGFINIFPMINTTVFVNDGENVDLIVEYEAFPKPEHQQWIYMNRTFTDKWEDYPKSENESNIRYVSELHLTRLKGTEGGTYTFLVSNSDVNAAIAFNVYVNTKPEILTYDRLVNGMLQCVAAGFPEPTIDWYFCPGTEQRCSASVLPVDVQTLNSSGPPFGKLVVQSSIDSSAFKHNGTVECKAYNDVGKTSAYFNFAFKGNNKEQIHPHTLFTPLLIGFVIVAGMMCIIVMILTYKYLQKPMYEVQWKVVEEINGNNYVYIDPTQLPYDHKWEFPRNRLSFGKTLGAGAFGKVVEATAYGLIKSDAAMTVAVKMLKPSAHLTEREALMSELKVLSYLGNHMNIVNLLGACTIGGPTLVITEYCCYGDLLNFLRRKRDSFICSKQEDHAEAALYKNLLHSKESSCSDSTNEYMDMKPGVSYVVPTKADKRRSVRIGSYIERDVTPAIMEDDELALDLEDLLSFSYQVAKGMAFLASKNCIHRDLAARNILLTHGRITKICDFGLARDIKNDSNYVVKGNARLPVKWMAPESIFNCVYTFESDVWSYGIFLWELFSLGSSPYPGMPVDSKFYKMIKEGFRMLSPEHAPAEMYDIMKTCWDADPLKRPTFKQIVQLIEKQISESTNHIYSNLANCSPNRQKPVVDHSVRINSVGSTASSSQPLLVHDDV
Method in brief: (§2)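 Mobility shift kinase assay. Compounds were diluted in DMSO and then in kinase buffer, and tested in duplicate wells with enzyme and peptide substrate. Incubation was 1 h at 28 °C before stop buffer was added.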

[6] = target: Proto-oncogene tyrosine-protein kinase receptor Ret (Homo sapiens) (UniProt P07949); experiment: Inhibition of RET (unknown origin) at 10 uM after 1 hr by mobility shift assay; method in brief: as §2
Proto-oncogene tyrosine-protein kinase receptor Ret (Homo sapiens), sequence (P07949 whole entry): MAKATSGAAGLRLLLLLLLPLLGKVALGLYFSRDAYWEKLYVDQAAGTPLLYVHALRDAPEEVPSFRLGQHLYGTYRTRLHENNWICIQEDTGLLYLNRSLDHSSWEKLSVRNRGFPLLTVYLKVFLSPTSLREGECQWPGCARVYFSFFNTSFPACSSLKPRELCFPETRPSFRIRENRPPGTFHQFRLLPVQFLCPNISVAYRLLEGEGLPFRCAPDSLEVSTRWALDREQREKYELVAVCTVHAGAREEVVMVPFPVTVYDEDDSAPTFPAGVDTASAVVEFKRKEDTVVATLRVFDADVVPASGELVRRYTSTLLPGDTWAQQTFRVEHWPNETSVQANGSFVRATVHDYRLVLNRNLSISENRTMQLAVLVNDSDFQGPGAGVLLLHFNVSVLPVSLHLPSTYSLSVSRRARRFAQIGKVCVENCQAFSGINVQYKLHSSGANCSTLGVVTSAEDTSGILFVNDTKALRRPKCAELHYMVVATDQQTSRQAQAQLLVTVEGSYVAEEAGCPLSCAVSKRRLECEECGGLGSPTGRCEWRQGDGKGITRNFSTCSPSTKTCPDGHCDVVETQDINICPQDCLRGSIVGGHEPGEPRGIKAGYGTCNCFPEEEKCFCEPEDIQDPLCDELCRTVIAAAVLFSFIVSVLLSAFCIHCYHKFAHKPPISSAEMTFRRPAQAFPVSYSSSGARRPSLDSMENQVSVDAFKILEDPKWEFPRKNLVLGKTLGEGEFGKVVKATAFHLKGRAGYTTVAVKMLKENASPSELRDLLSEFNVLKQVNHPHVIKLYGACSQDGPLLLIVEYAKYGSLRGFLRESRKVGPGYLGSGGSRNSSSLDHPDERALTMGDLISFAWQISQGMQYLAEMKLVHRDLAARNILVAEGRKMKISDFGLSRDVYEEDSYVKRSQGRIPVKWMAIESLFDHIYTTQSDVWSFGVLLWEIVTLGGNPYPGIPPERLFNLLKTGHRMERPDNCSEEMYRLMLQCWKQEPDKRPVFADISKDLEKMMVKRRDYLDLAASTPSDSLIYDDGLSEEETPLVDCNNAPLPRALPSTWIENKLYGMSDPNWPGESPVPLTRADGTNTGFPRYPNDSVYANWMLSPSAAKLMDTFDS

[7] = target: Receptor-type tyrosine-protein kinase FLT3 (Homo sapiens) (UniProt P36888); experiment: Inhibition of FLT3 (unknown origin) at 10 uM after 1 hr by mobility shift assay; method in brief: as §2
Receptor-type tyrosine-protein kinase FLT3 (Homo sapiens), sequence (P36888 whole entry): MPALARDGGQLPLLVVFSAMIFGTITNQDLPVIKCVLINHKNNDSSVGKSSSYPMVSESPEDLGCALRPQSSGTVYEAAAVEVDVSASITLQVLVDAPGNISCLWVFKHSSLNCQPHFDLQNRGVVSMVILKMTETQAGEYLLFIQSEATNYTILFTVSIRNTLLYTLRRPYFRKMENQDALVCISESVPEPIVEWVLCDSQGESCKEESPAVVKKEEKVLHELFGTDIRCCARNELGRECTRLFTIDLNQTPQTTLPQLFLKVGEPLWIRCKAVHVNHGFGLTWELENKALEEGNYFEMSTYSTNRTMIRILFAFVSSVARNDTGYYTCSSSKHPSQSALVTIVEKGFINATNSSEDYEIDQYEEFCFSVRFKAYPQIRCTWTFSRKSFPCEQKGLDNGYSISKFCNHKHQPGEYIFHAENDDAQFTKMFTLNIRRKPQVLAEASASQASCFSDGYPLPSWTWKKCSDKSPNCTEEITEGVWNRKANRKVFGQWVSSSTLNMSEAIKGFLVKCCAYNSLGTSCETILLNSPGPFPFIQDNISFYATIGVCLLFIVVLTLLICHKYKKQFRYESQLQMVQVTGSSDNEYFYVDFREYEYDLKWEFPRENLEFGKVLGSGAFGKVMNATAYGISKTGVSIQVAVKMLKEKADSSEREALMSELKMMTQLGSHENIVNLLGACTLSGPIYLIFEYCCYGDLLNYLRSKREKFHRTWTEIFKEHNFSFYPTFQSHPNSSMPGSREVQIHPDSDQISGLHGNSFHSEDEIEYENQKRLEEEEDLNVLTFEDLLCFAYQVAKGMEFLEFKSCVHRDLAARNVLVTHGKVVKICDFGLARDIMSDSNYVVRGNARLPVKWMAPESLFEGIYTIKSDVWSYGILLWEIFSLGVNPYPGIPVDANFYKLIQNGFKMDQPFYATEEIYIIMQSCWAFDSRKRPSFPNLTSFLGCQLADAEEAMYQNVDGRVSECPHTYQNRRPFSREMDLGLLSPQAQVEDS

[8] = target: Vascular endothelial growth factor receptor 2 (Homo sapiens) (UniProt P35968); settings: at 10 µM;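 further: kinase activity read out by mobility shift assay after 1 h of incubation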
Vascular endothelial growth factor receptor 2 (Homo sapiens), sequence (P35968 whole entry): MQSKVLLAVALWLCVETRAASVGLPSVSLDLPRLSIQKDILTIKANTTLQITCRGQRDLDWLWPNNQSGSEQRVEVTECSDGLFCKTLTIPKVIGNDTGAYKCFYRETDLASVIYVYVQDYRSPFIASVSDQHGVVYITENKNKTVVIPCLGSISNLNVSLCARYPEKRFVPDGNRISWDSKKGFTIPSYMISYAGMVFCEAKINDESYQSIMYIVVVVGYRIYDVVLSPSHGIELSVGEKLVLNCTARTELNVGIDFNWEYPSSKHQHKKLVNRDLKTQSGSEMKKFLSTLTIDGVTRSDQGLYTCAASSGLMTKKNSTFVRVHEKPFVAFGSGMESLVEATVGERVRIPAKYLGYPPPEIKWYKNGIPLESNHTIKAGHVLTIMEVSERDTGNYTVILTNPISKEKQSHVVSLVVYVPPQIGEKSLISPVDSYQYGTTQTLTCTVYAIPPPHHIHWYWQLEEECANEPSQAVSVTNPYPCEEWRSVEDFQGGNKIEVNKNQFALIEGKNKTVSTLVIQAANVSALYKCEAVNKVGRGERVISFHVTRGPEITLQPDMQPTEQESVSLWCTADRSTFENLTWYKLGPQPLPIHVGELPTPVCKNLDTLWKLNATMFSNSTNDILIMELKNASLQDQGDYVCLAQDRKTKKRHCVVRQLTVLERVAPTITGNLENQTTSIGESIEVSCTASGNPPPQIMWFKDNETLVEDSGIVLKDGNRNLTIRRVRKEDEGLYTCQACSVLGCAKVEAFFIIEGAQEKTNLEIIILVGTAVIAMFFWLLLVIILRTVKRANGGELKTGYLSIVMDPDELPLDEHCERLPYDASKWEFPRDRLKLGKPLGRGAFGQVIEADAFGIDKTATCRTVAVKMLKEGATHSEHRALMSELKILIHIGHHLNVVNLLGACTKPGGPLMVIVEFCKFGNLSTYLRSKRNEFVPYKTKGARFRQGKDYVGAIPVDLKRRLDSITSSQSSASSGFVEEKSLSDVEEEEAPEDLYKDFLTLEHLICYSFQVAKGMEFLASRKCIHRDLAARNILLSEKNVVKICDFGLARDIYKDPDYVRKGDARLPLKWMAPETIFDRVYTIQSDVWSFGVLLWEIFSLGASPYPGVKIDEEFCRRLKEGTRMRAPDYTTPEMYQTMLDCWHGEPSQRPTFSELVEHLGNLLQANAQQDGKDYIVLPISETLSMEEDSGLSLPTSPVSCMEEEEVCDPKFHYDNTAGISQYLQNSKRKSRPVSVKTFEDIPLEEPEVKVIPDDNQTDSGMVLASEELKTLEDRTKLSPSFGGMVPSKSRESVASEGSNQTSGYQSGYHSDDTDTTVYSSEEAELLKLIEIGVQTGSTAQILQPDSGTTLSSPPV

[9] = tested on: HT-29; experiment: Induction of apoptosis in human HT-29 cells assessed as necrotic cells at 1 uM after 48 hrs by annexin V/propidium iodide staining based flow cytometric analysis (reference value: 3.66 %); assay type: functional
[10] = tested on: HT-29; experiment: Induction of apoptosis in human HT-29 cells assessed as late apoptotic cells at 1 uM after 48 hrs by annexin V/propidium iodide staining based flow cytometric analysis (reference value: 2.49 %); assay type: functional
[11] = tested on: HT-29; experiment: Induction of apoptosis in human HT-29 cells assessed as early apoptotic cells at 1 uM after 48 hrs by annexin V/propidium iodide staining based flow cytometric analysis (reference value: 1.72 %); assay type: functional
[12] = tested on: HT-29; experiment: Induction of apoptosis in human HT-29 cells after 48 hrs by annexin V/propidium iodide staining based flow cytometric analysis; assay type: functional, cell-based
[13] = tested on: HT-29; experiment: Induction of apoptosis in human HT-29 cells assessed as viable cells at 1 uM after 48 hrs by annexin V/propidium iodide staining based flow cytometric analysis (reference value: 92.1 %); assay type: functional; settings: HT-29, 48 h, read-out: Activity
[14] = tested on: HT-29; experiment: Induction of apoptosis in human HT-29 cells assessed as viable cells 2 uM after 48 hrs by annexin V/propidium iodide staining based flow cytometric analysis (reference value: 92.1 %); assay type: functional
[15] = tested on: HT-29; experiment: Induction of apoptosis in human HT-29 cells assessed as early apoptotic cells at 2 uM after 48 hrs by annexin V/propidium iodide staining based flow cytometric analysis (reference value: 1.72 %); assay type: functional
[16] = tested on: HT-29; experiment: Induction of apoptosis in human HT-29 cells assessed as late apoptotic cells at 2 uM after 48 hrs by annexin V/propidium iodide staining based flow cytometric analysis (reference value: 2.49 %); assay type: functional
[17] = tested on: HT-29; experiment: Induction of apoptosis in human HT-29 cells assessed as necrotic cells at 2 uM after 48 hrs by annexin V/propidium iodide staining based flow cytometric analysis (reference value: 3.66 %); assay type: functional
[18] = tested on: HT-29; experiment: Induction of apoptosis in human HT-29 cells assessed as viable cells 5 uM after 48 hrs by annexin V/propidium iodide staining based flow cytometric analysis (reference value: 92.1 %); assay type: functional
[19] = tested on: HT-29; experiment: Induction of apoptosis in human HT-29 cells assessed as early apoptotic cells at 5 uM after 48 hrs by annexin V/propidium iodide staining based flow cytometric analysis (reference value: 1.72 %); assay type: functional
[20] = tested on: HT-29; experiment: Induction of apoptosis in human HT-29 cells assessed as late apoptotic cells at 5 uM after 48 hrs by annexin V/propidium iodide staining based flow cytometric analysis (reference value: 2.49 %); assay type: functional
[21] = tested on: HT-29; experiment: Induction of apoptosis in human HT-29 cells assessed as necrotic cells at 5 uM after 48 hrs by annexin V/propidium iodide staining based flow cytometric analysis (reference value: 3.66 %); assay type: functional

Row | SMILES | IC50 [1] [µM] | IC50 [2] [µM] | IC50 [3] [µM] | IC50 [4] [µM] | inhibition [5] [%] | inhibition [6] [%] | inhibition [7] [%] | inhibition [8] [%] | further results
1 | Cn1ncnc1-c1cc(Oc2ccc(NC(=O)Nc3ccc(Cl)c(C(F)(F)F)c3)cc2F)ccn1 | 12.4 | > 50 | > 50 | > 50 |  |  |  |  | 
2 | CCN(CC)CCn1cnnc1-c1cc(Oc2ccc(NC(=O)Nc3cccc(C(F)(F)F)c3)cc2F)ccn1 | 0.63 | 9.87 | 0.72 | 6.92 | 66.5 | 72.1 | 61 | 11.5 | 
3 | CN(C)CCCn1cnnc1-c1cc(Oc2ccc(NC(=O)Nc3ccccc3C(F)(F)F)cc2F)ccn1 | 3.13 | 10.9 | 40.5 | 28.6 |  |  |  | 1.7 | 
4 | CCN(CC)CCn1cnnc1-c1cc(Oc2ccc(NC(=O)Nc3ccc(F)c(F)c3)cc2F)ccn1 | 1.24 | 14.8 | 41.3 | > 50 | 27.7 | 7.1 | 39 | 0 | 
5 | CN(C)CCCn1cnnc1-c1cc(Oc2ccc(NC(=O)Nc3ccc(F)c(F)c3)cc2F)ccn1 | 1.21 | 1.08 | 25.2 | 15.3 | 63.1 | 30.9 | 44.3 | 20.3 | 
6 | O=C(Nc1ccc(Oc2ccnc(-c3nncn3CCCN3CCOCC3)c2)c(F)c1)Nc1ccccc1C(F)(F)F | 15.7 |  |  |  |  |  |  |  | 
7 | CCN(CC)CCn1cnnc1-c1cc(Oc2ccc(NC(=O)Nc3ccc(F)c(Cl)c3)cc2F)ccn1 | 0.5 | 7.39 | 34 | 28.7 | 40.4 | 1.9 | 59.6 | 2.7 | 
8 | CN(C)CCCn1cnnc1-c1cc(Oc2ccc(NC(=O)Nc3ccc(Cl)cc3Cl)cc2F)ccn1 | 0.68 | 3.68 | 7.49 | 3.26 |  |  |  | 11.3 | 
9 | CN(C)CCn1cnnc1-c1cc(Oc2ccc(NC(=O)Nc3ccc(F)c(F)c3)cc2F)ccn1 | 3.62 | 9.05 | > 50 | > 50 | 3.9 | 17.6 | 13.5 |  | 
10 | CCN(CC)CCn1cnnc1-c1cc(Oc2ccc(NC(=O)Nc3ccc(Cl)c(C(F)(F)F)c3)cc2F)ccn1 | 0.9 | 0.85 | 1.54 | 6.73 | 79.9 | 84.4 | 84.9 | 10 | Activity [9]: 7.44%; Activity [10]: 8.34%; Activity [11]: 3.92%; Activity [12]: Dose-dependent effect; viability at 1 µM [13]: 80.3%; Activity [14]: 66.4%; Activity [15]: 14.4%; Activity [16]: 13.2%; Activity [17]: 6.03%; Activity [18]: 43.3%; Activity [19]: 10.6%; Activity [20]: 37.5%; Activity [21]: 8.59%
11 | O=C(Nc1ccc(Oc2ccnc(-c3nncn3CCCN3CCOCC3)c2)c(F)c1)Nc1ccc(Cl)cc1Cl | 3.56 |  | > 50 |  | 43.5 | 45.6 | 22 |  | 
12 | CN(C)CCCn1cnnc1-c1cc(Oc2ccc(NC(=O)Nc3cccc(C(F)(F)F)c3)cc2F)ccn1 | 0.98 | 1.79 | 13.3 | 11.6 | 69.9 | 85.6 | 69.2 | 62.8 | 
13 | CCN(CC)CCn1cnnc1-c1cc(Oc2ccc(NC(=O)Nc3ccccc3C(F)(F)F)cc2F)ccn1 | 3.41 | > 50 | 11.6 | 23.5 |  |  |  |  | 
14 | CN(C)CCCn1cnnc1-c1cc(Oc2ccc(NC(=O)Nc3ccc(F)c(Cl)c3)cc2F)ccn1 | 0.89 | 1.27 | 14.2 | 5.37 | 71 | 45.5 | 72.1 | 35 | 
15 | Cn1cnnc1-c1cc(Oc2ccc(NC(=O)Nc3cccc(C(F)(F)F)c3)cc2F)ccn1 | 3.02 | 1.27 | 6.47 | 12.6 |  |  |  |  | 
16 | O=C(Nc1ccc(Oc2ccnc(-c3nncn3CCCN3CCOCC3)c2)c(F)c1)Nc1ccc(Cl)c(C(F)(F)F)c1 | 2.86 | 3.23 | 8.28 | 9.65 | 56.7 | 42.3 | 38.5 | 0 | 
17 | O=C(Nc1ccc(Oc2ccnc(-c3nncn3CCCN3CCOCC3)c2)c(F)c1)Nc1ccc(F)c(Cl)c1 | 16.2 | 16.2 | > 50 |  |  |  |  |  | 
18 | O=C(Nc1ccc(Oc2ccnc(-c3nncn3C3CC3)c2)c(F)c1)Nc1ccc(Cl)c(C(F)(F)F)c1 | 10.9 | > 50 | > 50 |  |  |  |  |  | 
19 | CNC(=O)c1cc(Oc2ccc(NC(=O)Nc3ccc(Cl)c(C(F)(F)F)c3)cc2)ccn1 [SORAFENIB] | 3.37 | 2.25 | 3.08 | 8.42 | 95.6 | 97 | 98.5 |  | 
20 | CN(C)CCn1cnnc1-c1cc(Oc2ccc(NC(=O)Nc3ccc(F)c(Cl)c3)cc2F)ccn1 | 0.72 | 1.58 | 8.32 | 7.58 | 74 | 63.3 | 52.2 | 26.9 | 
21 | CN(C)CCn1cnnc1-c1cc(Oc2ccc(NC(=O)Nc3ccc(Cl)c(C(F)(F)F)c3)cc2F)ccn1 | 0.88 | 1.15 | 1.07 | 3.76 | 70.4 | 74.1 | 66.3 | 0 | 
22 | Cn1cnnc1-c1cc(Oc2ccc(NC(=O)Nc3ccc(Cl)c(C(F)(F)F)c3)cc2F)ccn1 | 2.57 | 2.31 | 5.32 | 9.85 |  |  |  |  | 
23 | Cn1ncnc1-c1cc(Oc2ccc(NC(=O)Nc3cccc(C(F)(F)F)c3)cc2F)ccn1 | > 50 | 11.6 | 9.68 | 22.4 |  |  |  |  | 
24 | CCN(CC)CCn1cnnc1-c1cc(Oc2ccc(NC(=O)Nc3ccc(Cl)cc3Cl)cc2F)ccn1 | 3.59 | 5.38 | 1.79 | 4.28 |  |  |  |  | 
25 | CN(C)CCn1cnnc1-c1cc(Oc2ccc(NC(=O)Nc3ccc(Cl)cc3Cl)cc2F)ccn1 | 1.89 | 4.35 | 7.96 | 10.4 |  |  |  | 6 | 
26 | CN(C)CCCn1cnnc1-c1cc(Oc2ccc(NC(=O)Nc3ccc(Cl)c(C(F)(F)F)c3)cc2F)ccn1 | 1.4 | 1.68 | 7.88 | 7.91 | 69.9 | 79.3 | 86.9 | 10.9 | 
27 | CN(C)CCn1cnnc1-c1cc(Oc2ccc(NC(=O)Nc3ccccc3C(F)(F)F)cc2F)ccn1 | 5.86 | > 50 | > 50 | > 50 | 22.7 | 43 | 17.6 | 2.2 | 
28 | CN(C)CCn1cnnc1-c1cc(Oc2ccc(NC(=O)Nc3cccc(C(F)(F)F)c3)cc2F)ccn1 | 1.47 | 2.15 | 16.4 | 11.2 | 60.5 | 77.7 | 42.2 | 2.7 | 

From ChEMBL document CHEMBL3797160, “Discovery of novel diaryl urea derivatives bearing a triazole moiety as potential antitumor agents” (Eur J Med Chem, 2016)
